Screening data from PubChem BioAssay.
A selection: hits, their analogues and other compounds. The true share with any hit is near 0.74%.
DDE Tn7 FP inh = inhibitors of Tn7 peptide binding to fibrin DD(E), primary screen, biochemical, fluorescence polarization, human fibrin, Tn7 probe | Fibrinogen beta chain (Homo sapiens), P02675 | FP displacement of FITC-Tn7 peptide from fibrin DD(E); 0% = median of compound wells per plate | inhibition, % at 8.3 µM | actives 0.13% (n = 370,000) | AID 720508, 2013;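 active = inhibition above the mean of compounds falling within the control limits plus 3 SD of them, cut at about 14% in these data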;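 note: 0% = plate median of compound wells and 100% = 10 µM Aha-Tn7 peptide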
Target sequence (P02675 whole entry, looked up): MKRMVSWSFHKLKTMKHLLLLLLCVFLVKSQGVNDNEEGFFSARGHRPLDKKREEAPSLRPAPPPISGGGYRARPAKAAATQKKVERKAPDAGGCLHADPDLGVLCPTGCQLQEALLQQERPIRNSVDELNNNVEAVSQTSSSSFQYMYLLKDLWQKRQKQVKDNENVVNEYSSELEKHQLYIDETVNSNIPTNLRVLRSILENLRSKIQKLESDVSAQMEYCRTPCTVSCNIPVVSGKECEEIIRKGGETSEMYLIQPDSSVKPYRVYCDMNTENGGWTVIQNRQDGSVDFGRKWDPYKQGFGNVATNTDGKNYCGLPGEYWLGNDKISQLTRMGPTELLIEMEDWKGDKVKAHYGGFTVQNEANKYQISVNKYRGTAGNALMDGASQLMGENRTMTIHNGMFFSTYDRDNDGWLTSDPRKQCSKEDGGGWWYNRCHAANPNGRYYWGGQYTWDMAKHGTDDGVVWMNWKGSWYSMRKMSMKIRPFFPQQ
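Also added: labelled Tn7 tracer, 0.1 µM; Assay system: human fibrin DD(E) protein; Amount: 2 µM fibrin DD(E); Schedule: 10 min compound pre-incubation, 3 h probe incubation at room temperature; Repeats: one replicate per compound; Read-out basis: percent inhibition; Measured by: fluorescence polarization of the labelled Tn7 tracer.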
ASAP1 GAP inh = inhibitors of human ASAP1 ArfGAP activity, primary screen, biochemical, fluorescence polarization. Arf-GAP with SH3 domain, ANK repeat and PH domain-containing protein 1 (Homo sapiens), …. ASAP1-stimulated ARF1 GTP hydrolysis, GDP FP detection. inhibition, % at 16.5 µM. actives 0.19% (n = 360,000). AID 624377, 2012; in the data active = inhibition above about 25%;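 note: 0% = vehicle with enzyme and substrate and 100% = no enzyme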
Tn6 DDE FP = inhibitors of Tn6 peptide binding to fibrin DD(E), primary screen, biochemical, fluorescence polarization, human fibrin, Tn6 probe; Fibrin DD(E) TRITC-Tn6 fluorescence polarization displacement; inhibition, % at 8.3 µM; actives 0.21% (n = 370,000);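 active = inhibition above a per-campaign cutoff: mean of compounds within control limits plus 3 SD, cut at about 15% in these data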;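 note: 0% = median of all compound wells on the plate and 100% = blocking peptide control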
ARFGAP1 inh = inhibitors of rat ARFGAP1 GAP activity, primary screen, biochemical, fluorescence polarization, GDP tracer | Arfgap1-stimulated ARF1 GTP hydrolysis, GDP FP detection | inhibition, % at 16.5 µM | actives 0.26% (n = 360,000) | AID 651572, 2012;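 active = inhibition above a per-plate limit, mean inhibition of low control wells plus 3 SD, cut at about 25% in these data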;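 note: 0% = DMSO wells with enzyme and 100% = wells lacking Arfgap1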
Target sequence (Q62848 1-136 limits assumed): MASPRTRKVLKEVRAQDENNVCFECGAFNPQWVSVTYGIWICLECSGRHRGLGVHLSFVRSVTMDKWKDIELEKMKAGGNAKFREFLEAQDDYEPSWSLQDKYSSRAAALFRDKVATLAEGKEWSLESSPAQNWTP
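Assay system: Rat Arfgap1 GAP domain (His6, aa 1-136), purified enzyme | Buffer or medium: HEPES 25 mM pH 7.5, NaCl 150 mM, MgCl2, DTT | Schedule: GTP hydrolysis reaction 2 h at 25 °C | Signal: FP of antibody-bound GDP Alexa 633 tracer, ex 620/em 688 nm | Measure: Percent inhibition of Arfgap1-stimulated GTP hydrolysis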
ARFGAP1 inh conf = ARFGAP1 inhibitor hit confirmation, biochemical, fluorescence polarization, triplicate; ARFGAP1-stimulated ARF1 GTP hydrolysis, GDP tracer FP; shares compounds with ARFGAP1 inh; actives 30% (n = 890); inhibition, % at 16.5 µM; AID 651608, 2012;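 active = average inhibition over triplicates above the hit cutoff set in the earlier primary screen, cut at about 25% in these data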;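 note: 0% = Arfgap1 plus ARF1-GTP with DMSO and 100% = wells lacking Arfgap1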
* hit, by the source's call.

Screening Cc1ccc(NC(=O)OCCN2CCN(S(=O)(=O)c3ccc(C)cc3)CCC2=O)cc1 returned DDE Tn7 FP inh -5, ASAP1 GAP inh -5, Tn6 DDE FP -6 and ARFGAP1 inh 3.
Screening Oc1cccc(Nc2nc(O)c(/C=C3\C=Nc4ccccc43)s2)c1 returned DDE Tn7 FP inh -8, ASAP1 GAP inh 3, Tn6 DDE FP -24 and ARFGAP1 inh 6.
`COc1ccc2c(c1)C(c1ccc(C)o1)=NNC(c1cccnc1)=N2` gave DDE Tn7 FP inh -12, ASAP1 GAP inh -6, Tn6 DDE FP 6, ARFGAP1 inh 25* and ARFGAP1 inh conf 1.
For COc1ccc(Nc2nnc(SCC(=O)NC3CCCC3)s2)cc1 the results were DDE Tn7 FP inh 0, ASAP1 GAP inh -15, Tn6 DDE FP 12 and ARFGAP1 inh -5.
Screening COc1ccc(NC(=O)Nc2ccc(F)cc2)cn1 returned DDE Tn7 FP inh 5, ASAP1 GAP inh -4, Tn6 DDE FP 2, ARFGAP1 inh 25* and ARFGAP1 inh conf 3.
Screening Nc1nc2cc(S(=O)(=O)N3CCOCC3)ccc2o1 returned DDE Tn7 FP inh 0, ASAP1 GAP inh -18, Tn6 DDE FP -1 and ARFGAP1 inh -22.
`NS(=O)(=O)c1cccc(NC(=O)CSc2ncnc3ccccc23)c1` gave DDE Tn7 FP inh -2, ASAP1 GAP inh 7, Tn6 DDE FP -4 and ARFGAP1 inh 9.
`CCOC(=O)c1ccc(NC(=S)N(CCCN2CCCC2)Cc2cccs2)cc1` gave DDE Tn7 FP inh 1, ASAP1 GAP inh 1, Tn6 DDE FP 6, ARFGAP1 inh 25* and ARFGAP1 inh conf -3.
For O=S1(=O)C=C(Sc2ccc(Cl)cc2)c2ccccc2C1Cc1ccc(F)cc1 (centres undefined) the results were DDE Tn7 FP inh 4, ASAP1 GAP inh -8, Tn6 DDE FP 0 and ARFGAP1 inh -12.
For CCC(C)(C)C(=O)N1CCc2cc(S(=O)(=O)N(C)Cc3ccco3)ccc21 the results were DDE Tn7 FP inh 9 and Tn6 DDE FP -2.
`COc1ccc(/C=C/c2nc(N)nc(-c3ccccc3O)n2)cc1OC` gave DDE Tn7 FP inh 1, ASAP1 GAP inh 21, Tn6 DDE FP -3, ARFGAP1 inh 30* and ARFGAP1 inh conf 38*.
CCOC(=O)C(C(=O)Nc1ccccn1)C1CCCCC1 (centres undefined) was read as DDE Tn7 FP inh -7, ASAP1 GAP inh -10, Tn6 DDE FP 3 and ARFGAP1 inh 12.
For CC1(C)CC(=O)C=C(NCCN2CCN(C(=O)Nc3ccc(Cl)cc3)CC2)C1 the results were DDE Tn7 FP inh 3, ASAP1 GAP inh -13, Tn6 DDE FP 1, ARFGAP1 inh 33* and ARFGAP1 inh conf -2.
For CC(C)NC(=O)c1ccccc1NC(=O)CN(c1ccc2c(c1)OCO2)S(C)(=O)=O the results were DDE Tn7 FP inh 2, ASAP1 GAP inh -13, Tn6 DDE FP 5, ARFGAP1 inh 30* and ARFGAP1 inh conf 3.
CC(=O)C1=C(C)N(Cc2ccc(Br)cc2)C(=S)NC1c1cccc(Cl)c1 (centres undefined) was read as DDE Tn7 FP inh -3, ASAP1 GAP inh -6, Tn6 DDE FP -7 and ARFGAP1 inh 3.
COc1ccc(-c2csc(NC(=O)CN3C(=O)NC4(CCCC4)C3=O)n2)cc1OC was read as DDE Tn7 FP inh -9, ASAP1 GAP inh -7, Tn6 DDE FP 0, ARFGAP1 inh 27* and ARFGAP1 inh conf 4.
NC(=O)c1ncn2c(=O)n(CCCl)nnc12 was read as DDE Tn7 FP inh -5, ASAP1 GAP inh -2, Tn6 DDE FP 1 and ARFGAP1 inh -10.
For C(=N\Nc1ccc2ccccc2n1)/c1ccc2c(c1)OCCO2 the results were DDE Tn7 FP inh 2, ASAP1 GAP inh 2, Tn6 DDE FP 5 and ARFGAP1 inh 12.
`Cc1cc(Br)cn2c(Cc3ccccc3)c(C3CCCCC3)nc12` gave DDE Tn7 FP inh 4, ASAP1 GAP inh -6, Tn6 DDE FP 6, ARFGAP1 inh 155* and ARFGAP1 inh conf 2.
`Cc1cccc(N2C(=O)CN(Cc3sccc3C)C2=S)c1` gave DDE Tn7 FP inh -1, ASAP1 GAP inh 2, Tn6 DDE FP 2 and ARFGAP1 inh -14.
`CCC1Nc2ncnc(N3CCCCC3)c2N(Cc2ccc(Cl)cc2)C1=O` (centres undefined) gave DDE Tn7 FP inh -10, ASAP1 GAP inh -6, Tn6 DDE FP -8, ARFGAP1 inh 29* and ARFGAP1 inh conf 1.
For O=C(N/N=C/c1ccccc1)c1[nH]ncc1Br the results were DDE Tn7 FP inh -2, ASAP1 GAP inh 4, Tn6 DDE FP -1, ARFGAP1 inh 28* and ARFGAP1 inh conf 3.
Screening Cc1ccc(S(=O)(=O)N(Cc2ccccc2F)C(=O)N2CCN(C)CC2)cc1 returned DDE Tn7 FP inh -8, ASAP1 GAP inh -3, Tn6 DDE FP -5, ARFGAP1 inh 29* and ARFGAP1 inh conf 6.
`O=C(/C=C(\Nc1cccc(Cl)c1)c1ccccc1)c1ccccc1` gave DDE Tn7 FP inh 4, ASAP1 GAP inh -5, Tn6 DDE FP 3 and ARFGAP1 inh 1.
Screening C[C@@H]1CN([C@@H](C)CO)C(=O)CCCn2cc(nn2)CO[C@H]1CN(C)C(=O)Nc1ccc2c(c1)OCO2 returned DDE Tn7 FP inh -5, ASAP1 GAP inh -19, Tn6 DDE FP -8 and ARFGAP1 inh -5.
Screening COC(=O)C1=C(C)N(Cc2ccccc2C(F)(F)F)C(=NCc2ccccc2)NC1c1ccc(C(F)(F)F)cc1 (centres undefined) returned DDE Tn7 FP inh 0, ASAP1 GAP inh 3, Tn6 DDE FP 1, ARFGAP1 inh 25* and ARFGAP1 inh conf 11.
For O=C(COC(=O)/C=C/c1ccc2ccccc2n1)NNC(=O)c1ccccc1 the results were DDE Tn7 FP inh 6, ASAP1 GAP inh -16, Tn6 DDE FP -1, ARFGAP1 inh 49* and ARFGAP1 inh conf -1.
For Cc1ccc2[nH]c3c(=O)n(CC(=O)N4CC(C)CC(C)C4)ncc3c2c1 (centres undefined) the results were DDE Tn7 FP inh -3, ASAP1 GAP inh 17, Tn6 DDE FP -1, ARFGAP1 inh 31* and ARFGAP1 inh conf 41*.
